The values below come from publication PMC6511231 (Cell reports, 2018).

The target of one data set is human LIN28ΔF73A (Homo sapiens, UniProt Q9H9Z2, F73A). Nature of the data set: Competition / dose-response fluorescence polarization assay with LIN28ΔF73A. It counts as binding. The settings on record: preE-let-7f, preE-let-7a, preE-let-7d, preE-let-7g. The gist of the method:
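Recombinant human LIN28ΔF73A (150 nM in the screening master mix; set at the FP-titration Kd for competition) was mixed with 2 nM FAM-labelled preE-let-7 probe (let-7f, -7a, -7d or -7g) in buffer M (100 mM NaCl, 20 mM Tris-HCl pH 7.0, 5 mM MgCl2, 10% glycerol, 5 mM DTT, 0.1% NP-40). Test compound was dispensed at 12 concentrations, 50 μM–20 nM. IC50 came from a 1:1 inhibition fit; each assay was run at least twice.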
On the technique in general: In fluorescence polarisation assays a small probe gives low polarisation when free and higher when bound to something large.

The next data set concerns the target TUT4 (Mus musculus, UniProt B2RX14). The data set can be described thus: Uridylation assay without LIN28. It counts as biochemical.
Data set [1] has as its target mouse LIN28Δ:preE-let-7d complex (Mus musculus, UniProt Q8K3Y3). Nature of the data set: HSQC spectroscopy. The settings on record: 15N-labeled mouse LIN28Δ with unlabeled preE-let-7d. It counts as binding.
Another data set has as its target human LIN28Δ (Homo sapiens, UniProt Q9H9Z2). The data set can be described thus: Saturation transfer difference spectroscopy, LIN28Δ. It counts as binding. The note with it: 100 μM compound, 5 μM LIN28. The essentials:
(§1)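 Protein was dialysed overnight into 20 mM Bis-Tris pH 6.0, 100 mM NaCl, 10% v/v glycerol-d8, 5 mM DTT and D2O. Test compound was dissolved in DMSO-d6. Samples held 100 μM compound and 5 μM protein in dialysis buffer. STD spectra were collected at 700 MHz, irradiating the macromolecule only at −2 ppm, with a 2 s transfer delay.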

The target of data set [2] is CSD (residues 16–136) of LIN28 (Homo sapiens, UniProt Q9H9Z2). Nature of the data set: Saturation transfer difference spectroscopy, CSD. In kind it is binding. The settings on record: CSD alone. The essentials: as §1
For the next data set, the target named is LIN28ΔK102 (Homo sapiens, UniProt Q9H9Z2, K102A). Nature of the data set: Saturation transfer difference spectroscopy, K102A mutant. The settings on record: K102A mutation, compared with LIN28Δ. It counts as binding. The gist of the method: as §1
The subject of a further data set is HeLaLIN28A. Nature of the data set: let-7-sensitive dual luciferase reporter assay, HeLaLIN28A. In kind it is cell-based, human. The settings on record: LI71 50–100 μM, 48 hr. The essentials:
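A HeLa clone stably expressing low-level FLAG-LIN28A plus the 8×let-7 Renilla/firefly dual-luciferase sensor was treated 48 hr with vehicle (DMSO) or test compound at the indicated concentrations. Dual luciferase activity was then assayed, with firefly as internal control. Runs used 3 or 5 biological replicates; Student's t test against vehicle.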

The test system of another data set is HeLaLIN28B. The data set can be described thus: let-7-sensitive dual luciferase reporter assay, HeLaLIN28B. It counts as cell-based, human. The settings on record: LI71 50–100 μM, 48 hr. The essentials:
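HeLa clone stably expressing N-FLAG-LIN28B at low level, from retroviral transduction, puromycin selection and single-cell sorting. Cells were lentivirally transduced with the let-7 dual luciferase sensor: LTR-driven Renilla with eight let-7 sites in the 3′ UTR plus HSV-TK firefly control, as a G418-selected polyclonal pool. Cells received test compound or DMSO vehicle, then were lysed for dual luciferase readout normalised to blank samples.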
For orientation: A reporter such as luciferase makes a cellular process visible.

Data set [3] concerns HeLa control cells expressing GFP and not LIN28. Nature of the data set: let-7-sensitive dual luciferase reporter assay, GFP control cells. In kind it is cell-based, human. The settings on record: up to 100 μM. The essentials: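 HeLa cells were retrovirally transduced with FLAG-GFP (or LIN28) cDNA, puromycin-selected and single-cell cloned. They were then lentivirally given an 8×let-7-site Renilla/HSV-TK firefly cassette and selected with G418 as polyclonal populations. Cells were exposed to up to 100 μM test compound, lysed, and read for dual luciferase with firefly as internal control. Values were normalised to blanks.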

In a further data set the test system is apoptosis. The data set can be described thus: Annexin V flow cytometry. In kind it is cell-based. The settings on record: 100 μM, 48 hr. The essentials: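 Cells exposed to 100 μM test compound or vehicle for 48 hr, then harvested and stained with APC-conjugated annexin V following the kit protocol before flow cytometry.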
In general terms: Flow cytometry measures light scatter and fluorescence of single cells or particles in a stream.

A further data set has as its system K562 leukemia cells. The data set can be described thus: qPCR of microRNA species in K562 cells. In kind it is cell-based, human. The note with it: 100 μM, 48 hr. The essentials:
(§2)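 K562 leukaemia cells, or DKO+A mESCs (Lin28a/Lin28b double-knockout re-expressing wild-type LIN28A, in LIF/2i), were treated 48 hr with 100 μM test compound or vehicle. Total RNA was isolated with TRIzol and cDNA made with the miScript system. Mature and precursor microRNAs were quantified with specific primer assays relative to U6; n = 6 over two independent experiments.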

For the next data set, the system named is DKO+A mESCs. Nature of the data set: qPCR of let-7 species in DKO+A mESCs. The note with it: 100 μM, 48 hr, LIF/2i culture, vs vehicle. It counts as cell-based, mouse. The essentials:
as §2

A short description of a further data set: Solubility in solution. In kind it is physicochemical. The note with it: water / solution.
The next data set is described as follows: Cellular toxicity. In kind it is cell-based. The note with it: high micromolar concentrations.

Entries after “also recorded” stand apart in the source; their conditions may differ.

Sequence of mouse LIN28Δ:preE-let-7d complex (Q8K3Y3 16-184, stated change not applied, one chain of several): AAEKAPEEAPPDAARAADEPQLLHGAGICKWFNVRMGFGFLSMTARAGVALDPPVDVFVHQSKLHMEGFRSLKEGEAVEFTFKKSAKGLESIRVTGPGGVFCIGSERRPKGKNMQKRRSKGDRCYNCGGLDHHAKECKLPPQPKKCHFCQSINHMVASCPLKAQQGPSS
Sequence of human LIN28Δ (Q9H9Z2 16-187, stated change not applied): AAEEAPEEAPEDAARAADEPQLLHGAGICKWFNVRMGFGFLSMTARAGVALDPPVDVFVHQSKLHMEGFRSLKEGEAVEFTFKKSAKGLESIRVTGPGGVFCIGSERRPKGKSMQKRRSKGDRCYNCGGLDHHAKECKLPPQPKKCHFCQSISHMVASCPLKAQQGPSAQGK
Sequence of CSD (residues 16–136) of LIN28 (Q9H9Z2 16-136): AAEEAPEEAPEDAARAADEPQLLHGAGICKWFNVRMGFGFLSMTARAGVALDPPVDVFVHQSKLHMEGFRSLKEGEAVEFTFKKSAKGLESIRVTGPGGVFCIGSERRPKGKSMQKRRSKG
Sequence of TUT4 (B2RX14 230-1424): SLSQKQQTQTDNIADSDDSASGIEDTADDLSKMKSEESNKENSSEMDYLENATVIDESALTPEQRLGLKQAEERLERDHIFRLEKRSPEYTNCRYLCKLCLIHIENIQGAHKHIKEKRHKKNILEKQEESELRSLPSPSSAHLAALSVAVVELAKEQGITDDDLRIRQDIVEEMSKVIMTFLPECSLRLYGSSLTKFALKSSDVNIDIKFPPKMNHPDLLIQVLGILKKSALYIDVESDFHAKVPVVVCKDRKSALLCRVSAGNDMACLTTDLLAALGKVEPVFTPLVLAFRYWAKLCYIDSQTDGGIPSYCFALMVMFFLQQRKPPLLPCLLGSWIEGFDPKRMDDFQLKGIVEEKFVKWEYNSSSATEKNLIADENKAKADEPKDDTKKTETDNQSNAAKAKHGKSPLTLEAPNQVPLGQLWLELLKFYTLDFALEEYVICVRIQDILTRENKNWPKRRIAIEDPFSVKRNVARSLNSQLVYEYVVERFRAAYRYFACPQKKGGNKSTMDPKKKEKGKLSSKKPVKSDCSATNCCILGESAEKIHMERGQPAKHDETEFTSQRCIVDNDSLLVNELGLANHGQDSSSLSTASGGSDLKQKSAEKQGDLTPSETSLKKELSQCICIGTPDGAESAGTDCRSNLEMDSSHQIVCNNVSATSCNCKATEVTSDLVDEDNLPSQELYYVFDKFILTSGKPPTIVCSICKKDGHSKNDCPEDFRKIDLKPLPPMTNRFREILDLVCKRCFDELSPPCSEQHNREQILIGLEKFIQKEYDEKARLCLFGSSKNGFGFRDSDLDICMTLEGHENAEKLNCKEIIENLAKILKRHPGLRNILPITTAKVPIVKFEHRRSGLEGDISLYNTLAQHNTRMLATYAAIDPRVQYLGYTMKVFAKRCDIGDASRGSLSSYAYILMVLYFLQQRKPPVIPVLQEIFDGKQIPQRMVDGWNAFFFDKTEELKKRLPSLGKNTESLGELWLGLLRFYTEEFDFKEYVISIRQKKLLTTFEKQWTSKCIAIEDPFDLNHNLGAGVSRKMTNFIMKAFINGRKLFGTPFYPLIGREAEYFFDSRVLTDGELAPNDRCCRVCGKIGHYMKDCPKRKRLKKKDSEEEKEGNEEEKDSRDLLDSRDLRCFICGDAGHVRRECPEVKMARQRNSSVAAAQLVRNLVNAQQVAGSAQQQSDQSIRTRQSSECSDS
Sequence of LIN28ΔK102 (Q9H9Z2 16-187 K102A): as the sequence (Q9H9Z2 16-187, stated change not applied) above, with K87A counted along it
Sequence of human LIN28ΔF73A (Q9H9Z2 16-187 F73A): as the sequence (Q9H9Z2 16-187, stated change not applied) above, with F58A counted along it

On to `CCOc1cccc2c1N[C@@H](c1ccc(C(=O)O)cc1)[C@H]1CC=C[C@@H]21` [LI71], for which the “IC50s with four let-7 pre-elements” value on human LIN28ΔF73A is on record as “all within the low micromolar range”. Further, the “Catalytic activity of TUT4 when LIN28 is not present” value on TUT4 is recorded as “does not abolish catalytic activity of TUT4”. The “HSQC peak intensity changes” value in data set [1] is on record as “minor intensity reductions for a number of residues”. Besides, the “Saturation transfer difference peaks” value at human LIN28Δ was “saturation transfer difference peaks of LI71 occur”. Further, in data set [2], the “Saturation transfer difference signals” value is “induces the LI71 saturation transfer difference signals”. Besides, the “Saturation transfer difference signal” value on LIN28ΔK102 is on record as “increases the saturation transfer difference signal”. Further, the figures for the “Relative Renilla luciferase activity” value (in the data set with HeLaLIN28A; in the data set with HeLaLIN28B; in data set [3]) were “significantly reduce the relative Renilla luciferase activity”, “significantly reduce the relative Renilla luciferase activity” and “did not show an effect”, respectively. For the same compound, the Apoptosis entry in the data set on apoptosis is on record as “did not increase apoptosis”. The let-7 precursor species entry with K562 leukemia cells is “not correlated with increased levels of let-7 precursor species”. For the same compound, the “miR-16 (non-LIN28-regulated microRNA)” value with K562 leukemia cells is recorded as “small but significant effect”. The “miR-93, miR-99a and miR-151 (non-LIN28-regulated microRNAs)” value in the data set with K562 leukemia cells is given as “did not observe significant effects”. Also, the “Mature let-7 species” value was “significant increase in several let-7 species” in the data set on K562 leukemia cells (vs DMSO) and “increased levels of mature let-7 species” in the data set with DKO+A mESCs. Besides, in “Solubility in solution”, the Solubility result was “better water solubility; also recorded: ample solubility in solution”. Further, the Cellular toxicity result in the data set “Cellular toxicity” is “low cellular toxicity”.
